Measurements as given in ChEMBL document CHEMBL4680103, “In Vitro and in Vivo Anti-Trypanosoma cruzi Activity of New Arylamine Mannich Base-Type Derivatives” (J Med Chem, 2016).
pIC50: −log10 of the molar value. Calls of active or inactive are those of the source. The rule behind the calls is not given here.

Tests used:
[1] = Genotoxicity in Salmonella typhimurium TA102 at 0.03 to 2.25 ug/plate incubated for 48 hrs in presence of liver S9 fraction by Ames test; format: toxicity, subcellular; conditions: salmonella enterica subsp. enterica serovar typhimurium, s9, 48 h
Procedure, shortened: (§1)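 Preincubation Ames assay. […] Top agar with trace histidine/biotin (0.05 mM each) was added and poured onto glucose minimal agar. Plates were incubated 48 h at 37 °C and His+ revertants counted. DMSO was the negative control, with strain-appropriate positive controls. Technical triplicates.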

[2] = Genotoxicity in Salmonella typhimurium TA100 at 0.03 to 2.25 ug/plate incubated for 48 hrs in presence of liver S9 fraction by Ames test; format: toxicity, subcellular; conditions: salmonella enterica subsp. enterica serovar typhimurium, s9, 48 h; procedure, shortened: as §1
Trypanosoma cruzi [3] = test: Antitrypanosomal activity against Trypanosoma cruzi SN3 trypomastigote froms infected in mouse blood incubated for 24 hrs by Neubauer chamber based assay; format: functional, organism-based
Procedure, shortened: (§2)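 Mouse blood taken at peak parasitemia (day 7) was diluted with uninfected blood to 4×10^6 trypomastigotes/mL, then 1:2 in RPMI 1640. Drugs from DMSO stocks were added at 1, 10, 25, 50 and 100 µM and incubated 24 h at 4–8 °C. Parasites were counted in a Neubauer chamber in triplicate. IC50 was calculated versus control.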

Trypanosoma cruzi [4] = test: Antitrypanosomal activity against Trypanosoma cruzi Tulahuen epimastigote forms incubated for 72 hrs by hemocytometry; format: functional, organism-based
Procedure, shortened: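 Epimastigotes grown in MTL medium with 10% inactivated FBS at 28 °C. Compounds were dissolved in DMSO (0.01% v/v) and added at 0.1–100 µM for 72 h. Parasites were counted in a Neubauer chamber. IC50 (50% growth inhibition) was derived by linear regression of Kc values. Values are averages of four determinations.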

Trypanosoma cruzi [5] = test: Antitrypanosomal activity against Trypanosoma cruzi Tulahuen trypomastigote froms infected in mouse blood incubated for 24 hrs by Neubauer chamber based assay; format: functional, organism-based; procedure, shortened: as §2
Trypanosoma cruzi [6] = test: Inhibition of Trypanosoma cruzi Arequipa Fe-SOD at <50 uM by NBT dye based spectrophotometry; conditions: dose microM <50
Procedure, shortened: (§3)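 Fe-SOD source: Arequipa epimastigote homogenate (STE buffer pH 7.8, sonication, centrifugation, supernatant; protein by Bradford); CuZn-SOD was commercial human erythrocyte enzyme. Activity was measured as NBT reduction by superoxide in 50 mM potassium phosphate pH 7.8, with compounds at 5 concentrations (1–100 µM). A560 was read before and after 10 min under lamp light with stirring. Three rate determinations; Newman–Keuls test.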

Trypanosoma cruzi [7] = test: Antitrypanosomal activity against Trypanosoma cruzi Arequipa trypomastigotes infected in BALB/c mouse assessed as reduction in parasitemia level in stomach measured during acute phase (days 0 to 40 post infection) at 100 mg/kg, po dosed on alternating days (7 to 15 days post infection) by PCR analysis; format: functional, organism-based
Trypanosoma cruzi [8] = test: Antitrypanosomal activity against Trypanosoma cruzi infected in African green monkey Vero cells assessed as reduction in infection rate measured up to 10 days by Giemsa staining based hemocytometry; format: functional; conditions: time day <=10
Procedure, shortened: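 Vero cells infected with metacyclic forms (10:1) were exposed to one concentration per compound immediately after infection for 12 h at 37 °C, 5% CO2. After washing, cultures were kept 10 days with fresh medium every 48 h. Every 48 h, % infected cells and amastigotes per infected cell (200 Giemsa-stained cells) and medium trypomastigotes (Neubauer) were scored. Means of three experiments.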

Trypanosoma cruzi [9] = test: Antitrypanosomal activity against Trypanosoma cruzi Arequipa trypomastigotes infected in BALB/c mouse assessed as reduction in splenomegaly by measuring weight percent of spleens […] at 100 mg/kg, po dosed on alternating days (7 to 15 days post infection) by PCR analysis (reference value: 1.603%); format: functional
Trypanosoma cruzi [10] = test: Antitrypanosomal activity against Trypanosoma cruzi Arequipa trypomastigotes infected in BALB/c mouse assessed as parasitemia re-activation level measured during chronic phase ( day 90 post infection) at 50 mg/kg, po dosed on alternating days (7 to 15 days post infection) relative to acute phase infection (reference value: […]%); format: functional
[11] = Genotoxicity in Salmonella typhimurium TA1535 at 0.03 to 2.25 ug/plate incubated for 48 hrs in absence of liver S9 fraction by Ames test; format: toxicity; conditions: salmonella enterica subsp. enterica serovar typhimurium, s9, 48 h; procedure, shortened: as §1
Trypanosoma cruzi [12] = test: Antitrypanosomal activity against Trypanosoma cruzi Arequipa trypomastigotes infected in BALB/c mouse assessed as reduction in parasitemia measured during acute phase (days 0 to 40 post infection) at 50 to 100 mg/kg, po dosed on alternating days (7 to 15 days post infection); format: functional, organism-based; conditions: dose 50-100 mg/kg
Procedure, shortened: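 Female BALB/c mice (8–10 weeks, 25–30 g; groups of six) were infected i.p. with 5×10^5 Arequipa blood trypomastigotes. Dosing was oral, 50 or 100 mg/kg/day, on 5 alternating days (days 7–15 pi), alongside untreated and reference-drug groups. Parasitemia was counted in 5 µL mandibular-vein blood by Neubauer chamber through day 40 pi. Data are means ± SD of six mice.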

Trypanosoma cruzi [13] = test: Antitrypanosomal activity against Trypanosoma cruzi Arequipa trypomastigotes infected in BALB/c mouse assessed as reduction in mouse mortality measured during acute phase (days 0 to 40 post infection) at 50 to 100 mg/kg, po dosed on alternating days (7 to 15 days post infection); format: functional, organism-based; conditions: dose 50-100 mg/kg
[14] = molecular target: Superoxide dismutase [Cu-Zn] (Homo sapiens, UniProt P00441); test: Inhibition of human erythrocyte CuZn-SOD at 100 uM by NBT dye based spectrophotometry; procedure, shortened: as §3
Trypanosoma cruzi [15] = test: Antitrypanosomal activity against Trypanosoma cruzi Arequipa trypomastigotes infected in BALB/c mouse assessed as reduction in parasitemia level in lung measured during acute phase (days 0 to 40 post infection) at 100 mg/kg, po dosed on alternating days (7 to 15 days post infection) by PCR analysis; format: functional, organism-based

Superoxide dismutase [Cu-Zn], sequence (P00441 whole entry): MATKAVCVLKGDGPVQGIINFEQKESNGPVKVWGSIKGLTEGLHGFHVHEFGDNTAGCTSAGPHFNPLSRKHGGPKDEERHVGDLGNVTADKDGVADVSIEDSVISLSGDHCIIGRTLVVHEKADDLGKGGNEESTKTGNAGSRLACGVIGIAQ

pIC50 (Trypanosoma cruzi [3]) | pIC50 (Trypanosoma cruzi [4]) | pIC50 (Trypanosoma cruzi [5]) | inhibition (Trypanosoma cruzi [6]) [%] | inhibition [14] | SMILES | Activity [1] | Activity [2] | Activity (Trypanosoma cruzi [7]) | inhibition (INH) (Trypanosoma cruzi [8]) [%] | Spleen weight percent (Trypanosoma cruzi [9]) [%] | Activity (Trypanosoma cruzi [10]) [%] | Activity [11] | Activity (Trypanosoma cruzi [12]) | Activity (Trypanosoma cruzi [13]) | Activity (Trypanosoma cruzi [15])
5.29 | 6.40 | 5.72 | 100 | inactive | O=C(CCN1CCN(c2ccc(F)cc2)CC1)c1csc2ccc(F)cc12 | Non-Toxic | Non-Toxic | Active | 54 | 0.825 | 0 | Non-Toxic | Active | Active | Active
5.18 | 4.85 | 4.34 |  | inactive | O=C(CCN1CCN(c2ccc(C(F)(F)F)cc2)CC1)c1csc2ccc(F)cc12 | Non-Toxic | Non-Toxic | Active | 47 | 1.041 |  | Non-Toxic | Active | Active | Active
